Source: PubChem (several laboratories)
CHOP UPR activ = apoptotic UPR (CHOP) activation. CHO-CHOP luciferase reporter, luminescence; percent of tunicamycin response over DMSO baseline. activation, % at 10 µM. 0.34% of 330,000 active. AID 449763;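 active = at 10 µM dose, activation of 40% or more, normalized to positive control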;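 also: 100% = tunicamycin at 10 µg/mL and 0% = DMSO alone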
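Assay system: CHO-CHOP cells, stable luciferase reporter of PERK-eIF2a-CHOP signalling / Buffer or medium: F12 plus 10% serum / Compound dosing: one dose, 10 µM in 0.5% DMSO / Times: 6 h compound treatment, 37 °C / Technique: luciferase luminescence / Read-out: % reporter activation, DMSO baseline versus tunicamycin full activation / Benchmarks: tunicamycin and DMSO controls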
p97 inhibitor = inhibitors of human p97 ATPase. 0.42% of 220,000 active. inhibition, % at 8 µM. recombinant p97 ATPase, Kinase-Glo ATP luminescence, 3 h; in the data active = inhibition above about 15%;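 also: 0% = DMSO vehicle and 100% = wells lacking enzyme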
Target sequence (P55072 whole entry, looked up): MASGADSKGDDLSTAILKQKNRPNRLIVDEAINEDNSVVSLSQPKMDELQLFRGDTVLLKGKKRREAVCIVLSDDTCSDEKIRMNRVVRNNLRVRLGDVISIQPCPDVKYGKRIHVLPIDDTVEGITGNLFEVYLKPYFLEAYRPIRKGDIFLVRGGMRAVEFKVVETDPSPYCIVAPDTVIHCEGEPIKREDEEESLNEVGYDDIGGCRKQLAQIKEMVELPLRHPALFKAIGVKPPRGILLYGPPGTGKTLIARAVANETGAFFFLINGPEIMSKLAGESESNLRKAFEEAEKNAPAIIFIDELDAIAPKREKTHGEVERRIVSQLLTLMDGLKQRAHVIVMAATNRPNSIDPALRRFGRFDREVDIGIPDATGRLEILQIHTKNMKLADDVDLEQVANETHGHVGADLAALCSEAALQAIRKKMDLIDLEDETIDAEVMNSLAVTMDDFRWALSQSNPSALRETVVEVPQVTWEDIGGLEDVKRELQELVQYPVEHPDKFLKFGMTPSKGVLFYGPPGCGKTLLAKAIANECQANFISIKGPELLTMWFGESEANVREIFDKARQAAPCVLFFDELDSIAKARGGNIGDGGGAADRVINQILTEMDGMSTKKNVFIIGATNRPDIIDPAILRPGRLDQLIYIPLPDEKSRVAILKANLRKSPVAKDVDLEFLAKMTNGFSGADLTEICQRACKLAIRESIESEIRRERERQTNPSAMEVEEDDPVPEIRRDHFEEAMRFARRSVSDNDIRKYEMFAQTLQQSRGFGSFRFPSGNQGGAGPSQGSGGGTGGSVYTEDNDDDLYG
M18AAP inhibitor = PfM18AAP enzyme inhibition; AID 1822; 1.2% of 290,000 active; inhibition, % at 7.35 µM; recombinant PfM18AAP, H-Glu-NHMec fluorogenic cleavage;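 active = inhibition above the campaign mean inhibition over all tested compounds plus 3 SD, cut at about 28% in these data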;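 also: 0% = plate median of test compound wells and 100% = 2 mM ZnCl2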
UPR XBP1 act = activators of adaptive arm of unfolded protein response (XBP1) | CHO-XBP1 luciferase reporter, IRE1-XBP1 UPR activation, luminescence; percent of tunicamycin response, DMSO as zero | activation, % at 20 µM | 0.33% of 330,000 active | AID 463104;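 active = versus positive control, 20 µM dose yields 30% or more activation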;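 also: 100% = tunicamycin at 10 µg/mL and 0% = DMSO only wells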
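Test system: CHO-XBP1 luciferase reporter cells | Buffer or medium: Serum-containing F12 medium, 10% FBS | Schedule: 6 h compound exposure at 37 °C, 5% CO2 | Detection: Steady-Glo luciferase glow luminescence, 10 min after reagent addition | Read-out basis: Activation, % of tunicamycin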
NS3 helicase inh = HCV NS3 helicase inhibition; NS3 helicase DNA unwinding, Cy5 molecular beacon fluorescence; inhibition, % at 10.9 µM; 0.56% of 290,000 active; AID 1800;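 active = inhibition above the mean of all tested compounds plus 3 SD, set per campaign, cut at about 35% in these data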;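 also: 0% = DMSO wells and 100% = thioflavine S control wells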
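test system = hepatitis C virus NS3 helicase domain fragment enzyme | reagent = annealed dual-labelled DNA beacon duplex, ATP-started | times = 1 h at 25 °C | detection = Cy5 fluorescence, 0 and 60 min reads | read-out basis = percent inhibition from t60/t0 fluorescence ratio | control set = DMSO and thioflavine S | replication = one well per compound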
CHOP inh = blocks CHOP induction under ER stress. CHO-K1 CHOP-promoter luciferase, tunicamycin-induced, 15-18 h. inhibition, % at 10 µM. 3.8% of 220,000 active;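 active = compounds that reduced the stress-induced luciferase reporter signal by more than about 70% of percent inhibition, limit read from the data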;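 also: 0% = tunicamycin plus vehicle and 100% = wells without tunicamycin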
Starred values were filed as active, the others as inactive. Hits are enriched below; roughly 4.5% of the tested compounds scored in any of these assays.

Results for COc1ccc(Cn2c(-c3ccc(OC)cc3)nc3c(c(=O)c4ccccc4n3C)c2=O)cc1 ?
CHOP UPR activ: 2; p97 inhibitor: 6; M18AAP inhibitor: -2; UPR XBP1 act: 3; NS3 helicase inh: -8; CHOP inh: 29

What do the screens show for `CN(C)S(=O)(=O)c1cccc(NC(=S)N/N=C/C(c2ccccc2)c2ccccc2)c1`?
CHOP UPR activ: -1; p97 inhibitor: -4; M18AAP inhibitor: 32*; UPR XBP1 act: -3; NS3 helicase inh: 3; CHOP inh: 26

Results for CC1CCCCN1c1ncnc(N)c1[N+](=O)[O-] (stereo unspecified) ?
CHOP UPR activ: -1; p97 inhibitor: -2; M18AAP inhibitor: 1; UPR XBP1 act: -2; NS3 helicase inh: 3; CHOP inh: 38

How did CC(C)CCOc1cccc(OCC(=O)O)c1 do in these assays?
CHOP UPR activ: -1; p97 inhibitor: 3; M18AAP inhibitor: -2; UPR XBP1 act: -1; NS3 helicase inh: -2; CHOP inh: 86*

What do the screens show for `O=C(COC(=O)/C=C/c1cccc(Br)c1)NCCc1ccccc1`?
CHOP UPR activ: 0; UPR XBP1 act: -2

Results for COc1cc2c(cc1OC)C(c1ccc(-c3cc(Cl)ccc3Cl)o1)=NCC2 ?
CHOP UPR activ: -1; p97 inhibitor: 1; M18AAP inhibitor: -8; UPR XBP1 act: 4; NS3 helicase inh: -12; CHOP inh: 85*

How did CN(C)C(=O)/C(C#N)=C\c1cc(Br)c(Sc2ccc(Cl)cc2)o1 do in these assays?
p97 inhibitor: -4; M18AAP inhibitor: 3; NS3 helicase inh: 15; CHOP inh: 80*

What do the screens show for `CC(C)(CNC(=O)CO/N=C1/C=C2CCC3C(C(O)C[C@@]4(C)C3CC[C@]4(O)C(=O)CO)[C@@]2(C)CC1)C(O)C(=O)O` (stereo partly specified)?
CHOP UPR activ: 0; M18AAP inhibitor: -13; UPR XBP1 act: 3; NS3 helicase inh: 9

What do the screens show for `COc1ccc(Oc2nc(SC)nc3ccccc23)cc1`?
CHOP UPR activ: -2; p97 inhibitor: -2; M18AAP inhibitor: -9; UPR XBP1 act: -3; NS3 helicase inh: -3; CHOP inh: 82*

How did O=C(CSc1nnc(COc2ccccc2Cl)o1)NC(=O)NC1CCCC1 do in these assays?
CHOP UPR activ: 2; p97 inhibitor: -3; M18AAP inhibitor: -5; UPR XBP1 act: 0; NS3 helicase inh: -8; CHOP inh: 79*

How did CCC1(c2ccccc2)NC(=O)N(CC(=O)NNC(=O)COc2ccc(Cl)cc2C)C1=O (stereo unspecified) do in these assays?
CHOP UPR activ: 1; UPR XBP1 act: 0

How did CC1CC(C)CN(c2ccc(-n3cnnn3)cc2[N+](=O)[O-])C1 (stereo unspecified) do in these assays?
CHOP UPR activ: 0; p97 inhibitor: -1; M18AAP inhibitor: 8; UPR XBP1 act: 0; NS3 helicase inh: 5; CHOP inh: 74*

Results for Cc1ccsc1/C=N/Nc1nc(Cl)c(Cl)cc1Cl ?
CHOP UPR activ: 4; p97 inhibitor: 7; M18AAP inhibitor: 19; UPR XBP1 act: 1; NS3 helicase inh: 1; CHOP inh: 44

Results for CC(C)CC(=O)NC(=S)Nc1ccc(N2CCN(C(=O)c3cccs3)CC2)cc1 ?
CHOP UPR activ: 11; p97 inhibitor: 0; M18AAP inhibitor: -1; UPR XBP1 act: -5; NS3 helicase inh: -5; CHOP inh: 76*

What do the screens show for `COc1ccc(Br)cc1C(=O)N/N=C/c1ccc([N+](=O)[O-])cc1`?
CHOP UPR activ: -1; p97 inhibitor: -1; M18AAP inhibitor: 0; UPR XBP1 act: 5; NS3 helicase inh: 6; CHOP inh: 100*

Results for Cc1cc(NS(=O)(=O)c2ccc(NC(=O)c3ccccc3F)cc2)no1 ?
CHOP UPR activ: 0; UPR XBP1 act: -2

What do the screens show for `CCc1ccc(NC(=O)[C@H](C)NC(=O)C2CCN(C(=O)[C@@H](N)C(C)C)CC2)cc1`?
CHOP UPR activ: 2; M18AAP inhibitor: 4; UPR XBP1 act: 2; NS3 helicase inh: -2

How did Cc1ccc(NC(=O)Nc2cnccn2)cc1Cl do in these assays?
CHOP UPR activ: 0; p97 inhibitor: 11; M18AAP inhibitor: -1; UPR XBP1 act: 3; NS3 helicase inh: 3; CHOP inh: 9

What do the screens show for `COc1cc(OC)cc(C(=O)Nc2nnc(NC(=S)Nc3ccccc3)s2)c1`?
CHOP UPR activ: -1; p97 inhibitor: -8; M18AAP inhibitor: 7; UPR XBP1 act: -2; NS3 helicase inh: 8; CHOP inh: 108*

How did Oc1ccc(-c2cn3ccccc3n2)cc1 do in these assays?
CHOP UPR activ: 4; p97 inhibitor: -1; M18AAP inhibitor: 6; UPR XBP1 act: 2; NS3 helicase inh: 11; CHOP inh: 2

What do the screens show for `Cc1cccc(NC(=O)c2cc([N+](=O)[O-])ccc2NC2CCCCC2)c1`?
CHOP UPR activ: 3; p97 inhibitor: 1; M18AAP inhibitor: 9; UPR XBP1 act: 1; NS3 helicase inh: 5; CHOP inh: 73*

Results for COC(=O)c1ccc(Oc2nc(N3CCCCC3)nc(N3CCOCC3)n2)cc1 ?
CHOP UPR activ: 2; p97 inhibitor: 4; M18AAP inhibitor: 2; UPR XBP1 act: -5; NS3 helicase inh: -3; CHOP inh: 71*

Results for COc1ccc2cc(C(C)C(=O)N3CCC(C)CC3)ccc2c1 (stereo unspecified) ?
CHOP UPR activ: 1; M18AAP inhibitor: 1; UPR XBP1 act: -1; NS3 helicase inh: -4

How did CCCOC1CCCN(C(=O)c2cc(COc3ccc(-n4cncn4)cc3)on2)C1 (stereo unspecified) do in these assays?
CHOP UPR activ: 2; M18AAP inhibitor: 3; UPR XBP1 act: -2; NS3 helicase inh: 15

Results for O=C(COC(=O)c1cccs1)Nc1cccc(Cl)c1 ?
CHOP UPR activ: -1; UPR XBP1 act: 5

What do the screens show for `CC(C)c1cccc(C(C)C)c1NC(=O)c1ccc(OCC(=O)NCc2ccccc2)cc1`?
CHOP UPR activ: 0; p97 inhibitor: 12; M18AAP inhibitor: 5; UPR XBP1 act: 2; NS3 helicase inh: -9; CHOP inh: 94*

How did O=C(Nc1nc(-c2ccccn2)cs1)C1CC(=O)N(c2ccc3c(c2)OCCO3)C1 (stereo unspecified) do in these assays?
CHOP UPR activ: -3; p97 inhibitor: 4; M18AAP inhibitor: 5; UPR XBP1 act: -5; NS3 helicase inh: 2; CHOP inh: 42
